Data as given in ChEMBL document CHEMBL1156568, “3-(1H-tetrazol-5-yl)-1,4,5,6-tetrahydro-cyclopentapyrazole (MK-0354): a partial agonist of the nicotinic acid receptor, G-protein coupled receptor 109a, with antilipolytic but no vasodilatory activity in mice” (J Med Chem, 2008).
Values belong to the compound of their own block, whether it stands above or below them. Active and inactive are the calls of the source. The rule behind the calls is not given here.

Tests used:
[1] = species: Mus musculus; assay: Inhibition of PGD2-induced vasodilation response in C57BL/6 mouse assessed as blood flow; assay type: functional, organism-based
Summary of the method: (§1)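 Male C57BL/6 mice, 8-10 weeks, ~25 g, anesthetized with Nembutal ip (80 mg/kg). After 10 min, ear blood flow was recorded by laser Doppler imaging: 3 min baseline, then ip dosing (5 mL/kg) through a preinserted syringe, reading ~15 min. Vehicle was PBS, 40% HPBCD or 0.5% methylcellulose. Result expressed as % change in perfusion over baseline.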

[2] = tested on: Mus musculus; assay: Reduction in plasma FFA level in ip dosed C57BL/6 mouse; assay type: functional; details: C57BL/6, Plasma
Summary of the method: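 Male C57BL/6 mice, at least 8 weeks old, fasted 16 h, then dosed ip in saline. Plasma FFA was measured by an enzymatic NEFA assay, and compound levels in the same plasma by LC-MS/MS.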

[3] = tested on: Adipocyte; assay: Inhibition isoproterenol-stimulated lipolysis in human adipocytes
[4] = species: Mus musculus; assay: Inhibition of nicotinic acid-induced vasodilation response in C57BL/6 mouse assessed as blood flow; assay type: functional, organism-based; summary of the method: as §1
[5] = molecular target: Hydroxycarboxylic acid receptor 3 (Homo sapiens) (UniProt P49019); assay: Agonist activity against GPR109b assessed as forskolin-induced cAMP accumulation relative to nicotinic acid; assay type: functional
Sequence of Hydroxycarboxylic acid receptor 3 (Homo sapiens) (P49019 whole entry): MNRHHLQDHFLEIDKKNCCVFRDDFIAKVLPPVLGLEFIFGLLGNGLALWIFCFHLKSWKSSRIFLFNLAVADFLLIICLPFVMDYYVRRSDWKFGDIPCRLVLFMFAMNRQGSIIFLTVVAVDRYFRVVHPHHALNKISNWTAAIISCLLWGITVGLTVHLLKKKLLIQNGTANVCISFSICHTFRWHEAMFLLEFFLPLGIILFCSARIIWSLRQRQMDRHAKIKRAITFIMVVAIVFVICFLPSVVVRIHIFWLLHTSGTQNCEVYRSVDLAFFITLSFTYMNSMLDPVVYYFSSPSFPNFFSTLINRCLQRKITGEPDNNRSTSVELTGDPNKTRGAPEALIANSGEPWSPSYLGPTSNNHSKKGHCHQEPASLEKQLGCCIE

[6] = species: Mus musculus; assay: Vasodilation effect in C57BL/6 mouse assessed as increase in blood flow relative to baseline; assay type: functional, organism-based; summary of the method: as §1
[7] = Cmax in C57BL/6 mouse at 5 mg/kg, iv and 10 mg/kg, po; assay type: ADME, organism-based; details: in vivo
Summary of the method: (§2)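 Male C57BL/6 mice dosed IV at 5.0 mg/kg in PBS, or by oral gavage at 10 mg/kg in PBS. Clearance is blood clearance. Cmax and Tmax come from oral dosing. Half-life is terminal. Oral bioavailability is also reported.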

[8] = Tmax in C57BL/6 mouse at 5 mg/kg, iv and 10 mg/kg, po; assay type: ADME, organism-based; details: in vivo; summary of the method: as §2
[9] = Volume of distribution in C57BL/6 mouse at 5 mg/kg, iv and 10 mg/kg, po; assay type: ADME, organism-based; details: in vivo; summary of the method: as §2
[10] = Half life in C57BL/6 mouse at 5 mg/kg, iv and 10 mg/kg, po; assay type: ADME, organism-based; details: in vivo; summary of the method: as §2
[11] = Oral bioavailability in C57BL/6 mouse at 10 mg/kg, po; assay type: ADME, organism-based; details: in vivo; summary of the method: as §2

IC50 [3]: 3.1 µM
Activity [5]: inactive
Structure (SMILES): C1Cc2[nH]nc(-c3nn[nH]n3)c2C1
Activity [1]: inactive
ED50 [2]: 3.1 mg/kg
Activity [4]: Active

Structure (SMILES): O=C(O)c1cccnc1 [NIACIN]
ED50 [2]: 9.7 mg/kg

Structure (SMILES): O=C(O)c1n[nH]c2c1CCC2
Activity [6]: Dose-dependent effect

Cmax [7]: 16 µM
Tmax [8]: 4.98 min
Vd [9]: 13 L/kg
half-life [10]: 10 h
bioavailability [11]: 93%
Structure (SMILES): C1Cc2[nH]nc(-c3nnn[nH]3)c2C1
